Assay [1] deals with Caenorhabditis elegans. Nature of the assay: Induction of dauer formation in Caenorhabditis elegans Bristol egl-4(ks61) mutant at 20 degC. The assay is classed as functional, organism-based. Summed up:
(§1)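 Dauer formation assay: eggs were laid on agar plates containing a range of ascaroside concentrations plus a small amount of food, and percent dauer formation was scored. Stock worms were maintained at 20–23 °C on NG plates made with Noble agar and seeded with E. coli OP50.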

In assay [2] the test system is Caenorhabditis elegans. Put plainly: Induction of dauer formation in wild type Caenorhabditis elegans Bristol […] at 20 degC. The assay is classed as functional, organism-based. The method in brief:
(§2)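 Wild-type N2 eggs were laid on plates containing a range of ascaroside concentrations plus a little food, then held at 20 °C or 25 °C, and percent dauer formation was scored. Each value is the mean of three experiments. EC50 was taken as half-maximal activity from a sigmoidal fit with the lower limit fixed at 0 and the upper limit left free.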

The test system of assay [3] is Caenorhabditis elegans. Nature of the assay: Induction of dauer formation in Caenorhabditis elegans Bristol osm-9(ky10) mutant at 20 degC. The assay is classed as functional, organism-based. Summed up: as §1
For assay [4], the system named is Caenorhabditis elegans. Put plainly: Induction of dauer formation in Caenorhabditis elegans Bristol ocr-2(ak47) mutant at 20 degC. The assay is classed as functional, organism-based. Summed up: as §1
Assay [5] deals with Caenorhabditis elegans. Nature of the assay: Induction of dauer formation in Caenorhabditis elegans Bristol tax-2(p691) mutant at 20 degC. The assay is classed as functional, organism-based. Summed up: as §1
In assay [6] the test system is Caenorhabditis elegans. Nature of the assay: Induction of dauer formation in Caenorhabditis elegans Bristol tax-4(p678) mutant at 20 degC. The assay is classed as functional, organism-based. The method in brief:
as §1

The subject of assay [7] is Caenorhabditis elegans. Nature of the assay: Induction of dauer formation in Caenorhabditis elegans Bristol daf-7(1372) mutant at 20 degC. The assay is classed as functional, organism-based. Summed up:
as §1

The test system of assay [8] is Caenorhabditis elegans. Nature of the assay: Induction of dauer formation in wild type Caenorhabditis elegans Bristol […] at 25 degC. The assay is classed as functional, organism-based. Summed up:
as §2

The test system of assay [9] is Caenorhabditis elegans. Put plainly: Induction of dauer formation in wild type Caenorhabditis elegans Bristol N2 at 73 uM.

As usually defined, the EC50 is the concentration that produces a half-maximal response.

Active and inactive are the calls of the source. The calls are words filed in the database; no cut-off is given here.

Consider `CC(=O)CC[C@@H](C)O[C@@H]1O[C@@H](C)[C@H](O)C[C@H]1O`, for which the outcome in the assay on Caenorhabditis elegans [1], with Caenorhabditis elegans [3], in the assay on Caenorhabditis elegans [4], in the assay with Caenorhabditis elegans [5], in the assay with Caenorhabditis elegans [6] and in the assay with Caenorhabditis elegans [7] was inactive. Besides, the concentration giving a half-maximal response (EC50) was determined as 460 nM in the assay with Caenorhabditis elegans [2] and 120 nM in the assay on Caenorhabditis elegans [8]. Further, in the assay with Caenorhabditis elegans [9], the outcome was Active.
Take `C[C@H](CCCC/C=C/C(=O)O)O[C@@H]1O[C@@H](C)[C@H](O)C[C@H]1O`: the result with Caenorhabditis elegans [1], in the assay on Caenorhabditis elegans [3], in the assay on Caenorhabditis elegans [4], in the assay with Caenorhabditis elegans [5], with Caenorhabditis elegans [6] and in the assay on Caenorhabditis elegans [7] was inactive. For the same compound, the EC50 with Caenorhabditis elegans [2] is 1100 nM; in the assay with Caenorhabditis elegans [8], 370 nM. Also, the result with Caenorhabditis elegans [9] was Active.
With `C[C@H](CCCCC(=O)O)O[C@@H]1O[C@@H](C)[C@H](O)C[C@H]1O` [DAUMONE], the outcome in the assay with Caenorhabditis elegans [1], in the assay with Caenorhabditis elegans [3], in the assay on Caenorhabditis elegans [4], with Caenorhabditis elegans [5], in the assay with Caenorhabditis elegans [6] and with Caenorhabditis elegans [7] was inactive. Also, the EC50 in the assay on Caenorhabditis elegans [2] was 88000 nM; with Caenorhabditis elegans [8], 18000 nM.
